# Laboratory results published in ChEMBL document CHEMBL3400032 (Bioorg Med Chem, 2015).
# What was measured:
# [1] = Drug metabolism in Sprague-Dawley rat liver S9 fraction assessed as compound remaining at 1 uM after 30 mins by HPLC/MS/MS analysis relative to control; type: ADME, subcellular; details: read-out: Stability
# In short: (§1)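 Test compound at 1 µM final, incubated 30 min at 37 °C in serum, or in S9 mix (50 mM potassium phosphate pH 7.4, 3 mM NADPH, 1 mg protein/mL pooled male SD rat or human liver S9). Preincubated 5 min at 37 °C, compound added in acetonitrile–water (1:1), stopped with ice-cold acetonitrile, centrifuged, filtered, parent and carboxylate hydrolysate quantified by HPLC-MS/MS.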
# [2] = Drug metabolism in rat serum assessed as compound remaining at 1 uM after 30 mins by HPLC/MS/MS analysis relative to control; type: ADME, cell-free; details: read-out: Stability; in short: as §1
# [3] = Drug metabolism in human liver S9 fraction assessed as compound remaining at 1 uM after 30 mins by HPLC/MS/MS analysis relative to control; type: ADME, subcellular; details: read-out: Stability; in short: as §1
# [4] = Drug metabolism in human serum assessed as compound remaining at 1 uM after 30 mins by HPLC/MS/MS analysis relative to control; type: ADME, cell-free; details: read-out: Stability; in short: as §1
# [5] = Drug metabolism in Sprague-Dawley rat liver S9 fraction assessed as 2-(3-aminopiperidin-1-yl)-3-(2-chlorobenzyl)-5-methyl-4-oxo-4,5-dihydro-3H-imidazo[4,5-c]quinoline-8-carboxylic acid formation at 1 uM after 30 mins by HPLC/MS/MS analysis relative to control; type: ADME, subcellular; details: s9, 0.5 h; in short: as §1
# Serum [6] = assay: Drug metabolism in rat serum assessed as 2-(3-aminopiperidin-1-yl)-3-(2-chlorobenzyl)-5-methyl-4-oxo-4,5-dihydro-3H-imidazo[4,5-c]quinoline-8-carboxylic acid formation at 1 uM after 30 mins by HPLC/MS/MS analysis relative to control; type: ADME, cell-free; details: 0.5 h; in short: as §1
# [7] = Drug metabolism in human liver S9 fraction assessed as 2-(3-aminopiperidin-1-yl)-3-(2-chlorobenzyl)-5-methyl-4-oxo-4,5-dihydro-3H-imidazo[4,5-c]quinoline-8-carboxylic acid formation at 1 uM after 30 mins by HPLC/MS/MS analysis relative to control; type: ADME, subcellular; details: s9, 0.5 h; in short: as §1
# Serum [8] = assay: Drug metabolism in human serum assessed as 2-(3-aminopiperidin-1-yl)-3-(2-chlorobenzyl)-5-methyl-4-oxo-4,5-dihydro-3H-imidazo[4,5-c]quinoline-8-carboxylic acid formation at 1 uM after 30 mins by HPLC/MS/MS analysis relative to control; type: ADME, cell-free; details: 0.5 h; in short: as §1
# [9] = Permeability of the compound at pH 5 by PAMPA; type: ADME; details: read-out: permeability
# [10] = Permeability of the compound at pH 7.4 by PAMPA; type: ADME; details: read-out: permeability
# Rattus norvegicus = assay: Oral bioavailability in rat assessed as 2-(3-aminopiperidin-1-yl)-3-(2-chlorobenzyl)-5-methyl-4-oxo-4,5-dihydro-3H-imidazo[4,5-c]quinoline-8-carboxylic acid level at 10 mg/kg; type: ADME, organism-based; details: in vivo
# [11] = AUC in rat at 1 mg/kg, iv; type: ADME, organism-based; parameters: dose 1 mg/kg, route intravenous; details: plasma
# [12] = Clearance in rat at 1 mg/kg, iv; type: ADME, organism-based; parameters: dose 1 mg/kg, route intravenous; details: in vivo
# [13] = Volume of distribution at steady state in rat at 1 mg/kg, iv; type: ADME, organism-based; parameters: dose 1 mg/kg, route intravenous; details: in vivo, read-out: Vdss
# [14] = Half life in rat at 1 mg/kg, iv; type: ADME, organism-based; parameters: dose 1 mg/kg, route intravenous; details: in vivo
# Liver microsome [15] = assay: Clearance in human liver microsomes assessed per mg protein
# Liver microsome [16] = assay: Clearance in Sprague-Dawley rat liver microsomes assessed per mg protein
SMILES,"remaining at 0.5 h, 1 µM [1]","remaining at 0.5 h, 1 µM [2]","remaining at 0.5 h, 1 µM [3]","remaining at 0.5 h, 1 µM [4]",Drug metabolism [5],Drug metabolism (Serum [6]),Drug metabolism [7],Drug metabolism (Serum [8]),Papp [9],Papp [10],F (Rattus norvegicus),AUC [11],clearance [12],Vd [13],half-life [14],CLH (Liver microsome [15]),CLH (Liver microsome [16])
COC(=O)c1ccc2c(c1)c1nc(N3CCC[C@@H](N)C3)n(Cc3ccccc3Cl)c1c(=O)n2C.Cl,< 0.5%,72%,> 99%,80%,metabolite_detected,metabolite_detected,metabolite_detected,metabolite_detected,341 nm/s,474 nm/s,2.4%,–,–,–,–,–,–
Cl.Cn1c(=O)c2c(nc(N3CCC[C@@H](N)C3)n2Cc2ccccc2Cl)c2cc(C(=O)OCOC(=O)C(C)(C)C)ccc21,< 0.5%,0.6%,< 0.5%,73%,metabolite_detected,metabolite_detected,metabolite_detected,metabolite_detected,65 nm/s,63 nm/s,–,–,–,–,–,–,–
Cn1c(=O)c2c(nc(N3CCC[C@@H](N)C3)n2Cc2cc(F)ccc2Cl)c2ccc(C(=O)O)cc21,–,–,–,–,–,–,–,–,–,–,–,0.0999 µg·h/mL,10 L/h/kg,31.5 L/kg,8.3 h,–,–
Cn1c(=O)c2c(nc(N3CCC[C@@H](N)C3)n2Cc2cc(F)ccc2Cl)c2cc(C(=O)O)ccc21,–,–,–,–,–,–,–,–,–,–,–,0.0753 µg·h/mL,13.3 L/h/kg,7.1 L/kg,1.3 h,< 10 µL/min/mg,< 10 µL/min/mg

# Results, then the compound that gave them:
"remaining at 0.5 h, 1 µM [1]","remaining at 0.5 h, 1 µM [2]","remaining at 0.5 h, 1 µM [3]","remaining at 0.5 h, 1 µM [4]",Drug metabolism [5],Drug metabolism (Serum [6]),Drug metabolism [7],Drug metabolism (Serum [8]),Papp [9],Papp [10],F (Rattus norvegicus),AUC [11],clearance [12],Vd [13],half-life [14],CLH (Liver microsome [15]),CLH (Liver microsome [16]),SMILES
> 99%,38%,> 99%,< 0.5%,metabolite_detected,metabolite_detected,metabolite_detected,metabolite_detected,< 1 nm/s,< 1 nm/s,–,–,–,–,–,–,–,CN(C)CCCOC(=O)c1ccc2c(c1)c1nc(N3CCC[C@@H](N)C3)n(Cc3ccccc3Cl)c1c(=O)n2C.Cl
> 99%,97%,> 99%,< 0.5%,metabolite_detected,metabolite_detected,metabolite_detected,metabolite_detected,< 1 nm/s,6 nm/s,–,–,–,–,–,–,–,CN(C)CCOC(=O)c1ccc2c(c1)c1nc(N3CCC[C@@H](N)C3)n(Cc3ccccc3Cl)c1c(=O)n2C.Cl
78%,76%,48%,7%,metabolite_detected,metabolite_detected,metabolite_detected,metabolite_detected,< 1 nm/s,34 nm/s,–,–,–,–,–,–,–,Cl.Cn1c(=O)c2c(nc(N3CCC[C@@H](N)C3)n2Cc2ccccc2Cl)c2cc(C(=O)OCCCN3CCOCC3)ccc21
30%,92%,22%,< 0.5%,metabolite_detected,metabolite_detected,–,metabolite_detected,101 nm/s,180 nm/s,–,–,–,–,–,–,–,C[C@@H]1CN(CCOC(=O)c2ccc3c(c2)c2nc(N4CCC[C@@H](N)C4)n(Cc4ccccc4Cl)c2c(=O)n3C)C[C@H](C)O1.Cl
> 99%,50%,37%,6.8%,metabolite_detected,metabolite_detected,metabolite_detected,metabolite_detected,9 nm/s,71 nm/s,–,–,–,–,–,–,–,Cl.Cn1c(=O)c2c(nc(N3CCC[C@@H](N)C3)n2Cc2ccccc2Cl)c2cc(C(=O)OCCN3CCOCC3)ccc21
